How the values were obtained:
[1] = Partition coefficient (logP); format: physicochemical; conditions: octanol/water
[2] = target: T1, Muscarinic acetylcholine receptor M2 (Sus scrofa, UniProt P06199); assay: Inhibition of [3H]- N-methyl-scopolamine ([3H]NMS) dissociation from porcine cardiac M2-receptors; conditions: read-out: Log 1/EC50 (converted)
T1 sequence (P06199 whole entry): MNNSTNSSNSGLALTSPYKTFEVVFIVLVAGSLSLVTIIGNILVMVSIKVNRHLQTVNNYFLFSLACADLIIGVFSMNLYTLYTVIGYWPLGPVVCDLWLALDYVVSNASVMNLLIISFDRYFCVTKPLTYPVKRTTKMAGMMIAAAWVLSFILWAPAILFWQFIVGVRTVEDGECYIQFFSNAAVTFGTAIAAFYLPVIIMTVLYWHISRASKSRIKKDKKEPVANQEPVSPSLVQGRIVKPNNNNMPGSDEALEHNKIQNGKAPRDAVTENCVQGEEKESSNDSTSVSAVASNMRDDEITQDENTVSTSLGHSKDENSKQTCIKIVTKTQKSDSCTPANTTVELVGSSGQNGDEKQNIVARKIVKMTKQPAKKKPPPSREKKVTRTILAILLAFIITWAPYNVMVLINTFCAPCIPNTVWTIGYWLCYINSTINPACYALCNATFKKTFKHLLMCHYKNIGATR
How it was run: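 Porcine heart ventricular myocardium homogenate, stored at −80 °C. Membranes preincubated 30 min with [3H]NMS in 3 mM MgHPO4, 50 mM Tris, pH 7.3, 37 °C. Dissociation started with 1 µM atropine, with or without test compound. Bound ligand collected by filtration and counted by liquid scintillation. Monoexponential fit gave apparent k−1; EC50 for k−1 reduced to 50% of control, from four-parameter logistic fit.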

Row | logP [1] | EC50 [2] [nM] | SMILES
1 | 3.65 | 1000 | C[N+](C)(CCCCCC[N+](C)(C)CCCN1C(=O)c2ccccc2C1Cc1ccccc1)CCCN1C(=O)c2ccccc2C1Cc1ccccc1 (centres undefined)
2 | 1.55 | 2000 | C[N+](C)(CCCCCC[N+](C)(C)CCCN1Cc2ccccc2C1=O)CCCN1Cc2ccccc2C1=O
3 | 2.48 | 1580 | CC(C)OC1c2ccccc2C(=O)N1CCC[N+](C)(C)CCCCCC[N+](C)(C)CCCN1C(=O)c2ccccc2C1OC(C)C (centres undefined)
4 | 1.45 | 6030 | C[N+](C)(CCCCCC[N+](C)(C)CCCN1C(=O)c2ccccc2C1O)CCCN1C(=O)c2ccccc2C1O (centres undefined)
5 | 1.72 | 6760 | COC1c2ccccc2C(=O)N1CCC[N+](C)(C)CCCCCC[N+](C)(C)CCCN1C(=O)c2ccccc2C1OC (centres undefined)

Second part, the molecule before the results:

Row | SMILES | logP [1] | EC50 [2] [nM]
6 | C[N+](C)(CCCCCC[N+](C)(C)CCCN1C(=O)c2ccccc2/C1=C/c1ccccc1)CCCN1C(=O)c2ccccc2/C1=C/c1ccccc1 | 2.96 | 85.1
7 | C[N+](C)(CCCCCC[N+](C)(C)CCCN1C(=O)c2ccccc2C1=O)CCCN1C(=O)c2ccccc2C1=O | 1.46 | 1410
8 | CC(C)SC1c2ccccc2C(=O)N1CCC[N+](C)(C)CCCCCC[N+](C)(C)CCCN1C(=O)c2ccccc2C1SC(C)C (centres undefined) | 2.92 | 1260
9 | C[N+](C)(CCCCCC[N+](C)(C)CCCN1C(=O)c2ccccc2C1c1ccccc1)CCCN1C(=O)c2ccccc2C1c1ccccc1 (centres undefined) | 3.4 | 794
10 | CCOC1c2ccccc2C(=O)N1CCC[N+](C)(C)CCCCCC[N+](C)(C)CCCN1C(=O)c2ccccc2C1OCC (centres undefined) | 2.07 | 2290
11 | C[N+](C)(CCCCCC[N+](C)(C)CCCN1C(=O)c2ccccc2/C1=C\c1ccccc1)CCCN1C(=O)c2ccccc2/C1=C/c1ccccc1 | 2.96 | 66.1
12 | C[N+](C)(CCCCCC[N+](C)(C)CCCN1C(=O)c2ccccc2/C1=C\c1ccccc1)CCCN1C(=O)c2ccccc2/C1=C\c1ccccc1 | 2.96 | 70.8

— ChEMBL document CHEMBL1133727, “Structure-activity relationships in a series of bisquaternary bisphthalimidine derivatives modulating the muscarinic M(2)-receptor allosterically” (J Med Chem, 2000)
